Results from different studies.
Compare with care: the assays were run in different laboratories.
Target: Vascular endothelial growth factor receptor 2 (KDR, Homo sapiens, UniProt P35968)

| SMILES | assay | conditions | measurement | value |
| --- | --- | --- | --- | --- |
| CC(=O)N1CCC(c2ccc(C(=O)NC3=NCCN3)cc2C(F)(F)F)CC1 | cell-free assay, competition with immobilised ligand | 1 µM | remaining binding | 80% |
| CS(=O)(=O)Nc1cccc(-c2csc(NC(=O)CSc3nc4nccnc4c(=O)n3CCc3ccccc3)n2)c1 | enzyme activity, inhibitor | 10 µM | inhibition | 0% |
| CC(=O)Nc1c(C(C)=O)c(=O)n(C)c2nc(-c3ccc(Cl)cc3Cl)c(-c3ccc(Cl)cc3)cc12 | cell-free assay, competition with immobilised ligand | 1 µM | remaining binding | 94% |
| Cc1sc(C(=O)NC2COC2)cc1-n1cc(NC(=O)Nc2c(F)cccc2Cl)cn1 | enzyme activity, inhibitor | 10 µM | remaining activity | 88.2% |
| CNC(=O)c1cc2c(Oc3ccc(NC(=O)C4(C(=O)Nc5ccc(F)cc5)CC4)cc3)ccnc2cc1OC | enzyme activity, inhibitor, radiometric | 1 µM | inhibition | 82% |
| O=C1Nc2ccc(Cl)cc2C1=Cc1cc(Cl)c(O)c(Cl)c1 | cell-free assay | 0.5 µM | remaining signal | 86.1% |
| CN(C)c1ncnc(-c2ccc3nc(Nc4cc(CN5CCN(C(=O)CC(F)(F)F)CC5)ccn4)[nH]c3c2)c1Cl | cell-free assay, competition with immobilised ligand | 1 µM | remaining binding | 74% |
| COc1ccc(NC(=O)c2c(Nc3ccccc3)sc(C#N)c2NC(=O)CNc2ccc(Br)cc2)cc1 | enzyme activity, inhibitor | 1 µM | remaining activity | 51.3% |
| Cn1nc(C(=O)NCc2ccc(C(=O)O)cc2)cc1-c1ccc2[nH]ccc2c1 | cell-free assay, competition with immobilised ligand | 0.1 µM | remaining binding | 85% |
| CNC(=O)c1c(C)oc2cc(Oc3ncnc4cc(OC)c(OC)cc34)ccc12 | enzyme activity, inhibitor | 0.1 µM | inhibition | 89.9% |
| CCCCN(CCCC)C(=O)CN1C[C@H](c2cc(OC)c3c(c2)OCO3)[C@@H](C(=O)O)[C@@H]1CC(C)(C)CCC | cell-free assay, competition with immobilised ligand | 1 µM | remaining binding | 88.7% |
| C[S+]([O-])c1ccc(-c2nc(-c3ccncc3)c(-c3ccc(F)cc3)[nH]2)cc1 (stereo not drawn) | cell-free assay | 0.5 µM | remaining signal | 99.2% |
| Cc1ccc(C(=O)Nc2ccc(CN3CCN(C)CC3)c(C(F)(F)F)c2)cc1C#Cc1cnc2cccnn12 | cell-free assay | 23.5 nM | remaining signal | 15% |
| Cc1c(NC(=O)c2cc(C(N)=O)nc3cc(F)ccc23)c(C(F)(F)F)nn1Cc1ccc(C(C)(C)C)cc1 | cell-free assay, competition with immobilised ligand | 1 µM | remaining binding | 100% |
| CCOc1cc(-c2nncn2C)ccc1Nc1ncc2cc(C)nc(NCC(C)(C)C)c2n1 | enzyme activity, inhibitor, FRET | 1 µM | inhibition | < 15% |
| COc1ccc(NC(=O)c2c(Nc3ccccc3)sc(C(=O)NN=Cc3ccc(Cl)cc3)c2NC(C)=O)cc1 | enzyme activity, inhibitor | 100 µM | remaining activity | 60.6% |
| COc1cc2ncnc(Nc3ccc(Oc4ccccc4)c(C)c3C)c2cc1OC | enzyme activity, inhibitor | 1 µM | inhibition | 16% |
| COc1ccc(NC(=O)c2c(Nc3ccccc3)sc(C(=O)NN=Cc3ccc(OC)c(O)c3)c2NC(C)=O)cc1 | enzyme activity, inhibitor | 0.1 µM | remaining activity | 83.2% |
| CC/C(=N\NC(=O)NCc1cccc(O)c1)c1ccc(O)c(C)c1O | enzyme activity, inhibitor | 0.1 µM | inhibition | 2.7% |
| COc1ccc(NC(=O)c2c(Nc3ccccc3)sc(C(=O)NN=Cc3cc(OC)c(OC)c(OC)c3)c2NC(C)=O)cc1 | enzyme activity, inhibitor | 1 µM | remaining activity | 82.1% |
| COc1cc2c(N3CCN(C(=O)Nc4ccc(OC(C)C)cc4)CC3)ncnc2cc1OCCCN1CCCCC1 | cell-free assay | 0.5 µM | remaining signal | 106% |
| CCC(=N\O)/C(C)=C/c1ccc(F)cc1 | cell-free assay, competition with immobilised ligand | 1 µM | remaining binding | 81% |
| COc1ccc(NC(=O)c2c(Nc3ccccc3)sc(C#N)c2NC(=O)CNc2ccc(Cl)cc2)cc1 | enzyme activity, inhibitor | 10 nM | remaining activity | 98% |
| O=C1Nc2ccc(Br)cc2/C1=C/c1cc2c([nH]1)CCCC2 | cell-free assay | 0.5 µM | remaining signal | 70.9% |
| COc1ccc(NC(=O)c2c(Nc3ccccc3)sc(C#N)c2NC(=O)CNc2ccc([N+](=O)[O-])cc2)cc1 | enzyme activity, inhibitor | 10 µM | remaining activity | 71.8% |
| CNc1cccc2cc(C(=O)Nc3ccc(C(=O)O)cc3)c(=O)[nH]c12 | enzyme activity, inhibitor | 10 µM | inhibition | 4.8% |
| CN(C)C1CCN(CC#Cc2nn(C3CCCC3)c3nc(NCc4ccccc4)ncc23)C1 (stereo not drawn) | enzyme activity, inhibitor, FRET | 10 µM | inhibition | 56% |
| O=C(O)c1cc(-c2ccc(C3CCNCC3)cc2)c2ccc(-c3ccc(C(F)(F)F)cc3)cc2c1 | cell-free assay, competition with immobilised ligand | 1 µM | remaining binding | 100% |
| COc1ccc(COc2ccc(Cc3cnc(N)nc3N)cc2OC)cc1 | cell-free assay | 0.5 µM | remaining signal | 109% |
| Cc1ccc(C(=O)NCc2ccsc2)cc1C#Cc1cn(C(C)C)c2ncnc(N)c12 | enzyme activity, inhibitor | 1 µM | activity vs control | 0% |
